Six molecules from ChEMBL document CHEMBL4219167, “Disulfiram-based disulfides as narrow-spectrum antibacterial agents” (Bioorg Med Chem Lett, 2018) can be followed below.

One assay has as its system Streptococcus pneumoniae. The assay is described as follows: Antibacterial activity against Streptococcus pneumoniae TCH8431 after 20 hrs by broth microdilution assay. The assay is classed as functional. As to conditions: TCH8431, 20 h.
Assay [1] concerns Staphylococcus aureus. The assay is described as follows: Antibacterial activity against vancomycin-intermediate resistant Staphylococcus aureus AR-217 after 20 hrs by broth microdilution assay. The assay is classed as functional. As to conditions: AR-217, 20 h. (In general: Broth dilution looks for growth in wells or tubes with falling amounts of substance.)
The test system of the next assay is Escherichia coli. The assay is described as follows: Antibacterial activity against Escherichia coli DC10B after 20 hrs by broth microdilution assay. The assay is classed as functional. A digest of the protocol: (§1)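 Medium is tryptic soy broth, 37°C. Overnight culture is adjusted to 0.5 McFarland, diluted 1:100 and exposed to serial dilutions (test agents from 1 mM or 1 mg/mL DMSO stocks; control antibiotics in water). Incubation lasts 20 h. MIC is the lowest concentration with no visible growth.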

The subject of another assay is Acinetobacter baumannii. In words: Antibacterial activity against Acinetobacter baumannii AB5075 after 20 hrs by broth microdilution assay. The assay is classed as functional. Conditions: AB5075, 20 h.
Assay [2] relates to Staphylococcus aureus. The assay is described as follows: Antibacterial activity against methicillin-resistant Staphylococcus aureus COL after 20 hrs by broth microdilution assay. The assay is classed as functional.
The test system of assay [3] is Bacillus anthracis. The assay is described as follows: Antibacterial activity against Bacillus anthracis Ames 35 after 20 hrs by broth microdilution assay. The assay is classed as functional. Conditions: Ames 35, 20 h.
In another assay the test system is Vibrio cholerae. In words: Antibacterial activity against Vibrio cholerae TS D4 after 20 hrs by Todd Hewitt broth broth microdilution method. The assay is classed as functional. Conditions: TS D4, 20 h.
The subject of assay [4] is Yersinia pestis. In words: Antibacterial activity against Yersinia pestis Kim D2 after 20 hrs by broth microdilution assay. The assay is classed as functional. As to conditions: Kim D2, 20 h.
For a further assay, the system named is Pseudomonas aeruginosa. The assay is described as follows: Antibacterial activity against Pseudomonas aeruginosa ATCC 15442 after 20 hrs by broth microdilution assay. As to conditions: ATCC 15442, 20 h. The assay is classed as functional. The method, boiled down:
as §1

The subject of a further assay is Shigella dysenteriae. In words: Antibacterial activity against Shigella dysenteriae Newcastle 1934 after 20 hrs by broth microdilution assay. The assay is classed as functional. As to conditions: Newcastle 1934, 20 h. The method, boiled down: as §1
In assay [5] the test system is Bacillus anthracis. The assay is described as follows: Antibacterial activity against Bacillus anthracis Sterne 34F2 after 20 hrs by broth microdilution assay. The assay is classed as functional. Conditions: Sterne 34F2, 20 h.
For assay [6], the system named is Bacillus anthracis. In words: Antibacterial activity against Bacillus anthracis Weybridge after 20 hrs by broth microdilution assay. The assay is classed as functional.
Assay [7] concerns Staphylococcus aureus. The assay is described as follows: Antibacterial activity against vancomycin-resistant Staphylococcus aureus HIP14300 after 20 hrs by broth microdilution assay. The assay is classed as functional. Conditions: HIP14300, 20 h.
For a further assay, the system named is Burkholderia cepacia. The assay is described as follows: Antibacterial activity against Burkholderia cepacia UCB 717 after 20 hrs by broth microdilution assay. The assay is classed as functional. Conditions: UCB 717, 20 h. A digest of the protocol:
as §1

In assay [8] the test system is Bacillus anthracis. In words: Antibacterial activity against Bacillus anthracis UM23-1 after 20 hrs by broth microdilution assay. As to conditions: UM23-1, 20 h. The assay is classed as functional.
The test system of a further assay is Streptococcus pyogenes. In words: Antibacterial activity against Streptococcus pyogenes H293 after 20 hrs by broth microdilution assay. The assay is classed as functional. Conditions: H293, 20 h.
In the next assay the test system is Citrobacter freundii. The assay is described as follows: Antibacterial activity against Citrobacter freundii 4_7_47CFAA after 20 hrs by broth microdilution assay. The assay is classed as functional. A digest of the protocol: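 Brucella broth, 37°C, 5% CO2. Inoculum is 0.5 McFarland diluted 1:100, with serial drug dilutions from DMSO stocks (1 mM or 1 mg/mL) and control antibiotics in water.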

The next assay deals with Enterococcus faecium. In words: Antibacterial activity against vancomycin-resistant Enterococcus faecium ATCC 700221 after 20 hrs by broth microdilution assay. The assay is classed as functional. Conditions: ATCC 700221, 20 h. A digest of the protocol:
(§2)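 Brain heart infusion broth at 37°C; E. faecium under 5% CO2. Cells at 0.5 McFarland are diluted 1:100 and exposed to serial dilutions (DMSO stocks 1 mM or 1 mg/mL; controls in water).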

A further assay relates to Listeria monocytogenes. The assay is described as follows: Antibacterial activity against Listeria monocytogenes Gibson after 20 hrs by broth microdilution assay. The assay is classed as functional. A digest of the protocol:
as §2

A further assay deals with Brucella neotomae. In words: Antibacterial activity against Brucella neotomae 5K33 after 20 hrs by broth microdilution assay. The assay is classed as functional. As to conditions: 5K33, 20 h.
Another assay concerns Bacillus cereus. In words: Antibacterial activity against Bacillus cereus Gibson 971 after 20 hrs by broth microdilution assay. As to conditions: Gibson 971, 20 h. The assay is classed as functional.
A further assay has as its system Streptococcus agalactiae. In words: Antibacterial activity against Streptococcus agalactiae SGBS005 after 20 hrs by broth microdilution assay. The assay is classed as functional. Conditions: SGBS005, 20 h.
The next assay has as its system Micrococcus luteus. In words: Antibacterial activity against Micrococcus luteus SK58 after 20 hrs by broth microdilution assay. The assay is classed as functional. Conditions: SK58, 20 h.
Assay [9] relates to Yersinia pseudotuberculosis. The assay is described as follows: Antibacterial activity against Yersinia pseudotuberculosis P61 after 20 hrs by broth microdilution assay. The assay is classed as functional. Conditions: P61, 20 h. The method, boiled down: (§3)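 Yersinia cultured in tryptic soy broth at 28°C. A 0.5 McFarland suspension diluted 1:100 receives serial dilutions of agents from 1 mM or 1 mg/mL DMSO stocks; control antibiotics are in water.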

The test system of another assay is Burkholderia multivorans. In words: Antibacterial activity against Burkholderia multivorans CF2 after 20 hrs by broth microdilution assay. The assay is classed as functional. Conditions: CF2, 20 h. The method, boiled down: as §1
A further assay has as its system Yersinia enterocolitica. The assay is described as follows: Antibacterial activity against Yersinia enterocolitica WA-314 after 20 hrs by broth microdilution assay. The assay is classed as functional. As to conditions: WA-314, 20 h. A digest of the protocol: as §3
The subject of another assay is Klebsiella pneumoniae. In words: Antibacterial activity against Klebsiella pneumoniae 700603 after 20 hrs by broth microdilution assay. The assay is classed as functional. As to conditions: Klebsiella pneumoniae, 700603, 20 h. The method, boiled down:
as §1

Another assay relates to Salmonella typhi. In words: Antibacterial activity against Salmonella typhi Ty2 after 20 hrs by Todd Hewitt broth broth microdilution method. As to conditions: Salmonella enterica. The assay is classed as functional, Salmonella enterica subsp. enterica serovar Typhi str. Ty2.
Another assay has as its system Corynebacterium striatum. In words: Antibacterial activity against Corynebacterium striatum FS-1 after 20 hrs by broth microdilution assay. The assay is classed as functional. As to conditions: FS-1, 20 h.
Another assay concerns Proteus mirabilis. The assay is described as follows: Antibacterial activity against Proteus mirabilis HM-752 after 20 hrs by broth microdilution assay. The assay is classed as functional. As to conditions: HM-752, 20 h. A digest of the protocol:
as §1

Assay [10] concerns Staphylococcus epidermidis. The assay is described as follows: Antibacterial activity against vancomycin-intermediate resistant Staphylococcus epidermidis NRS6 after 20 hrs by broth microdilution assay. The assay is classed as functional. As to conditions: NRS6, 20 h.
Another assay relates to Francisella tularensis. In words: Antibacterial activity against Francisella tularensis Utah 112 after 20 hrs by broth microdilution assay. The assay is classed as functional. Conditions: Utah 112, 20 h.
Assay [11] deals with Yersinia pestis. The assay is described as follows: Antibacterial activity against Yersinia pestis Kuma D7 after 20 hrs by broth microdilution assay. The assay is classed as functional. As to conditions: Kuma D7, 20 h.
In another assay the test system is Rhodococcus erythropolis. In words: Antibacterial activity against Rhodococcus erythropolis SK121 after 20 hrs by broth microdilution assay. Conditions: SK121, 20 h. The assay is classed as functional. A digest of the protocol:
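R. erythropolis grown in brain heart infusion broth at 30°C. A 0.5 McFarland suspension diluted 1:100 is treated with serial dilutions from 1 mM or 1 mg/mL DMSO stocks; control antibiotics are in water.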

Values after ≈ are worked out from the molar mass of the structure shown. Where only a bound is given, the exact number is not on record here.

As usually defined, the MIC is the lowest concentration found to suppress growth. Low readings indicate greater potency, high ones weaker potency.

With `CCN(CC)C(=S)SSC`, the minimum inhibitory concentration (MIC) against Streptococcus pneumoniae is over 32 µM; against Staphylococcus aureus [1], 8 µM (≈ 1.56 µg/mL); in the assay on Escherichia coli, over 32 µM; in the assay on Acinetobacter baumannii, over 32 µM; in the assay on Staphylococcus aureus [2], 32 µM (≈ 6.25 µg/mL); against Bacillus anthracis [3], 4 µM (≈ 0.782 µg/mL). Further, the MIC with Vibrio cholerae is 32 µM (≈ 6.25 µg/mL); with Yersinia pestis [4] it was 16 µM (≈ 3.13 µg/mL); against Pseudomonas aeruginosa it was over 32 µM; in the assay on Shigella dysenteriae it was over 32 µM; against Bacillus anthracis [5], 4 µM (≈ 0.782 µg/mL); against Bacillus anthracis [6], 4 µM (≈ 0.782 µg/mL). Besides, the MIC against Staphylococcus aureus [7] was 16 µM (≈ 3.13 µg/mL); with Burkholderia cepacia, over 32 µM; in the assay with Bacillus anthracis [8] it was 2 µM (≈ 0.391 µg/mL); in the assay on Streptococcus pyogenes it was 32 µM (≈ 6.25 µg/mL); with Citrobacter freundii, over 32 µM; against Enterococcus faecium, over 32 µM. Besides, the MIC against Listeria monocytogenes is 32 µM (≈ 6.25 µg/mL); in the assay with Brucella neotomae, over 32 µM; in the assay on Bacillus cereus, 1 µM (≈ 0.195 µg/mL); against Streptococcus agalactiae, over 32 µM; against Micrococcus luteus, 32 µM (≈ 6.25 µg/mL); in assay [9], over 32 µM. The MIC against Burkholderia multivorans was 32 µM (≈ 6.25 µg/mL); in the assay with Yersinia enterocolitica, over 32 µM; against Klebsiella pneumoniae, over 32 µM; against Salmonella typhi, over 32 µM; in the assay on Corynebacterium striatum it was over 32 µM; against Proteus mirabilis, over 32 µM. For the same molecule, the MIC in [10] came to 32 µM (≈ 6.25 µg/mL); in the assay on Francisella tularensis, 32 µM (≈ 6.25 µg/mL); against Yersinia pestis [11], 16 µM (≈ 3.13 µg/mL); in the assay with Rhodococcus erythropolis, 16 µM (≈ 3.13 µg/mL).

In the case of `CCCCCCCCCCSSC(=S)N(CC)CC`, the MIC against Streptococcus pneumoniae is 4 µM (≈ 1.29 µg/mL); against Staphylococcus aureus [1] it was 16 µM (≈ 5.15 µg/mL); in the assay with Staphylococcus aureus [2] it was 16 µM (≈ 5.15 µg/mL); in the assay on Staphylococcus aureus [7] it was 32 µM (≈ 10.3 µg/mL); against Streptococcus pyogenes, 4 µM (≈ 1.29 µg/mL); in the assay with Enterococcus faecium it was 16 µM (≈ 5.15 µg/mL). The MIC (in the assay with Streptococcus agalactiae; in assay [10]) was 16 µM (≈ 5.15 µg/mL) each time.

Take `CCCCSSC(=S)N(CC)CC` [BUTYL DIETHYLCARBAMO(DITHIOPEROXO)THIOATE]: the minimum inhibitory concentration (MIC) against Streptococcus pneumoniae was over 32 µM; in the assay with Staphylococcus aureus [1], 16 µM (≈ 3.8 µg/mL); against Staphylococcus aureus [2], 16 µM (≈ 3.8 µg/mL); against Staphylococcus aureus [7], 16 µM (≈ 3.8 µg/mL); in the assay with Streptococcus pyogenes, 32 µM (≈ 7.6 µg/mL); in the assay on Enterococcus faecium, over 32 µM. In addition, the figures for the MIC (in the assay with Streptococcus agalactiae; in [10]) were over 32 µM and 32 µM (≈ 7.6 µg/mL), respectively.

As for `O=C(O)c1cn(C2CC2)c2cc(N3CCNCC3)c(F)cc2c1=O` [CIPROFLOXACIN], the MIC (against Escherichia coli; against Acinetobacter baumannii; against Vibrio cholerae; with Yersinia pestis [4]; against Citrobacter freundii; in assay [9]) was at most 0.5 µM each time. Further, the MIC in the assay with Burkholderia multivorans is 8 µM (≈ 2.65 µg/mL); in the assay on Salmonella typhi, at most 0.5 µM; in the assay with Corynebacterium striatum it was over 32 µM; in the assay with Proteus mirabilis it was at most 0.5 µM; against Francisella tularensis, at most 0.5 µM; against Yersinia pestis [11] it was at most 0.5 µM. The same molecule showed an MIC in the assay with Rhodococcus erythropolis of at most 0.5 µM.

On to `CCN(CC)C(=S)SSC1CCCCC1` [CYCLOHEXYL DIETHYLCARBAMO(DITHIOPEROXO)THIOATE], for which the MIC in the assay with Streptococcus pneumoniae was over 32 µM; in the assay on Staphylococcus aureus [1], 16 µM (≈ 4.22 µg/mL); with Staphylococcus aureus [2] it was 32 µM (≈ 8.43 µg/mL); with Staphylococcus aureus [7], 32 µM (≈ 8.43 µg/mL); against Streptococcus pyogenes, 16 µM (≈ 4.22 µg/mL); in the assay on Enterococcus faecium, over 32 µM. Besides, the minimum inhibitory concentration (MIC) in the assay with Streptococcus agalactiae is over 32 µM; in assay [10], 32 µM (≈ 8.43 µg/mL).

For `CCN(CC)C(=S)SSC(C)C` [ISOPROPYL DIETHYLCARBAMO(DITHIOPEROXO)THIOATE], the MIC against Streptococcus pneumoniae is over 32 µM; against Staphylococcus aureus [1] it was 32 µM (≈ 7.15 µg/mL); in the assay on Staphylococcus aureus [2] it was over 32 µM; against Staphylococcus aureus [7], over 32 µM; with Streptococcus pyogenes, 32 µM (≈ 7.15 µg/mL); in the assay on Enterococcus faecium it was over 32 µM. For the same molecule, the minimal inhibitory concentration (MIC) (against Streptococcus agalactiae; in assay [10]) was over 32 µM in each case.
